Bioassay records from PubChem BioAssay.
M4 ag: human M4 muscarinic receptor agonists, primary screen, CHO-K1 cells, Fluo-8 calcium fluorescence; CHO-K1 hM4/Gqi5; vehicle 0%, full acetylcholine response 100%; 360,000 compounds, 0.14% hits; activation, % at 3 µM; AID 624127, 2012;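 active means activation above the run mean over all test wells plus 3 SD, cut at about 32% in these data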;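 further: peak over basal fluorescence ratio per well then scaled between controls; 0% = DMSO wells and 100% = acetylcholine at EC100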
Target sequence (P08173 whole entry, looked up): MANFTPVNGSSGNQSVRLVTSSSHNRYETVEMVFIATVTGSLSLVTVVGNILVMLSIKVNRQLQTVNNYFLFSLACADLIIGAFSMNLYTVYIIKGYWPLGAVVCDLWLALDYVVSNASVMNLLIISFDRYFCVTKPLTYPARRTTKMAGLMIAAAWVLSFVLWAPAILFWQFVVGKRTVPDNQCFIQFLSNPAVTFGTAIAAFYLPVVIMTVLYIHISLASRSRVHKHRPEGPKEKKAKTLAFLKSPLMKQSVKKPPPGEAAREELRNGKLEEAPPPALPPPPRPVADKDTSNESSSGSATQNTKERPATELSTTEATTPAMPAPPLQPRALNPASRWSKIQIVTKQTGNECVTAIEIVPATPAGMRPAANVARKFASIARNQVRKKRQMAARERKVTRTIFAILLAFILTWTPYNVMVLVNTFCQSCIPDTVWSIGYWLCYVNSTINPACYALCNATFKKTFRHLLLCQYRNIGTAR
CHRM4 antagonist: human M4 muscarinic receptor antagonists, primary screen, CHO cells, Fluo-8 calcium fluorescence. Muscarinic acetylcholine receptor M4 (Homo sapiens), P08173. CHO-hM4 cells, ACh EC80. inhibition, % at 3 µM. 360,000 compounds, 0.73% hits;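 active means inhibition above its plate's cutoff, the mean inhibition of sample wells plus 3 SD, cut at about 27% in these data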;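 further: 0% = acetylcholine EC80 with DMSO and 100% = DMSO without agonist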
M5 ag: human M5 muscarinic receptor agonists, primary screen, CHO-K1 cells, Fluo-8 calcium fluorescence | activation, % at 3 µM | 360,000 compounds, 0.19% hits | Muscarinic acetylcholine receptor M5 (Homo sapiens), P08912 | CHO-K1 hM5 cells; 0% DMSO wells, 100% maximal acetylcholine response;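 active means activation above the run's mean over test compounds plus 3 SD, cut at about 23% in these data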;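 further: signal is peak over basal fluorescence ratio across the kinetic read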
CHRM4 PAM: human M4 muscarinic receptor positive allosteric modulators, primary screen, CHO-K1 cells, Fluo-8 calcium fluorescence. Muscarinic acetylcholine receptor M4 (Homo sapiens), P08173. CHO-K1 hM4/Gqi5, ACh EC20; 0% = ACh EC20, 100% = maximal ACh. activation, % at 3 µM. 360,000 compounds, 0.4% hits. AID 624126, 2012;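 active means activation above its plate's cutoff, the mean activation of sample wells plus 3 SD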
M5 PAM: human M5 muscarinic receptor positive allosteric modulators, primary screen, CHO-K1 cells, Fluo-8 calcium fluorescence | Muscarinic acetylcholine receptor M5 (Homo sapiens), P08912 | CHO-K1 hM5, ACh EC20 PAM; 0% = ACh EC20, 100% = ACh EC100 | activation, % at 3 µM | 360,000 compounds, 0.3% hits | AID 624038, 2012;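 active means activation above the run cutoff, the mean activation of all test compounds plus 3 SD, cut at about 18% in these data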
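Replicates: One well per compound, no replicates | System: Human M5 receptor in CHO-K1 cells | Benchmarks: Low control EC20 acetylcholine (0%), high control EC100 acetylcholine (100%) | Probe or stimulus: Acetylcholine, EC20 level | Times: Fluo-8 loading 80 min at 37 °C plus 30 min room temperature | Signal: Intracellular calcium via Fluo-8 fluorescence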
CHRM5 antagonist: human M5 muscarinic receptor antagonists, primary screen, CHO cells, Fluo-8 calcium fluorescence | 360,000 compounds, 0.59% hits | inhibition, % at 3 µM | CHO-hM5 cells, ACh EC80 | AID 624040, 2012;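 active means inhibition above a per-plate cutoff, the mean of that plate's test compounds plus 3 SD, cut at about 27% in these data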;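 further: 0% = acetylcholine EC80 with DMSO and 100% = DMSO without agonist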
Starred values were filed as active, the others as inactive. Compounds with a hit are over-represented: about 1.9% of the library has one in this group of screens.

SMILES | M4 ag | CHRM4 antagonist | M5 ag | CHRM4 PAM | M5 PAM | CHRM5 antagonist
Cc1ccc(S(=O)(=O)N2CCC(c3nnc(SCCN4CCCC4)n3C)CC2)cc1 | 0 | 11 | -7 | -11 | -5 | 8
COc1cc(N=C2C(=O)N3c4c(cccc42)C(C)=CC3(C)C)cc(OC)c1 | 2 | -17 | 27* | 10 | 4 | -11
Cc1ccccc1-c1nnn(CC(=O)N(C)CC(=O)Nc2ccccc2C(F)(F)F)n1 | 3 | -4 | -3 | 13 | 2 | -4
c1ccc(CN2CCN(C3CCCSc4ccccc43)CC2)cc1 (stereo not drawn) | 1 | 35* | -19 | -13 | 5 | -4
Cc1ccccc1SCC(=O)OCC(=O)NCc1ccccc1 | 1 | 2 | -3 | 0 | 1 | 4
COc1cccc(CN(C)C(=O)Cc2ccc(OC)c(S(=O)(=O)N3CCOCC3)c2)c1 | 4 | -5 | 1 | -10 | -5 | 4
O=C(Oc1coc(CSc2ncccn2)cc1=O)c1ccc(Br)o1 | 1 | -3 | -2 | 12 | -4 | 11
CN1CCC(N2CCN(C3CN(C4CCCC4)S(=O)(=O)C3)CC2)CC1 (stereo not drawn) | 1 | 1 | 2 | 2 | -1 | 0
CC[C@]12c3[nH]c4cc(-c5ccco5)ccc4c3CCN1C(=O)[C@@H](CC(=O)NCCCn1ccnc1)C[C@@H]2C(=O)N1CCN(C(=O)c2ccco2)CC1 | 0 | -16 | -2 | 5 | 2 | -9
Cc1cccc(N2C(=O)c3cccc4cccc(c34)C2=O)c1 | 1 | -3 | 1 | 2 | 1 | 5
C=CCN1C(=O)C(Cc2ccc(SC(F)F)cc2)SC1=Nc1ccc(C(=O)O)cc1 (stereo not drawn) | 8 | -10 | -7 | 7 | -10 | 27*
CCCCC(CC)CO (stereo not drawn) | 1 | -13 | 3 | 14 | 0 | 5
O=C(/C(=C/c1ccc(Cl)cc1)c1nc2ccccc2[nH]1)c1cccs1 | 4 | 66* | -6 | -16 | -23 | 20
CC1CCN(CCCCOc2ccc(C(C)(C)C)cc2)CC1 | 9 | 30* | 0 | -20 | -11 | 8
N#CCCN(C(=O)COC(=O)c1ccc(CNS(=O)(=O)c2ccc(F)c(Cl)c2)cc1)c1ccc(F)cc1 | 15 | 50* | -3 | -17 | -19 | 22
CCCCCCCCCCCCCCCCn1cc[n+](C)c1 | 2 | 30* | -6 | -17 | -21 | 48*
O=C(CNC(=O)c1ccco1)NCC(=O)OCc1cccc(Cl)c1 | 1 | 5 | 0 | 44* | 5 | -9
O=C1CCCC(O)=C1N=Nc1cccc(C(=O)O)c1 | 3 | -2 | -6 | 20* | -7 | -9
CCN(CC)S(=O)(=O)c1cccc(NC(=O)CNc2cccc(S(=O)(=O)N3CCCC3)c2)c1 | 8 | 12 | -2 | -6 | -12 | 38*
O=C(CSCc1ccc(C(=O)O)cc1)Nc1ccccc1 | 0 | -4 | -2 | 1 | -6 | 1
COc1ccc(C(=O)Nc2cc(Cl)ccc2OC(=O)c2ccc(OC)cc2)cc1 | 0 | -1 | -1 | -2 | -3 | 5
Cc1ccc(NS(=O)(=O)c2c(C)[nH]c(C)c2C(=O)N2CCCC2)cc1Cl | 4 | -2 | 7 | 9 | 32* | 8
Cc1ccc(O)c(NC(=S)NC(=O)Cc2ccc(Cl)cc2)c1 | 140* | 100* | 61* | -18 | -31 | 81*
CCn1ncc(CN2CCC(n3nccc3NC(=O)c3ccccc3Cl)CC2)c1C | 2 | -20 | -1 | 4 | -1 | 3
COc1cc(OC)cc(C(=O)Nc2ccc3c(c2)n(C)c(=O)n3C)c1 | 2 | -5 | 2 | 3 | 0 | -8
SMILES | M4 ag | CHRM4 antagonist | M5 ag | CHRM4 PAM | M5 PAM | CHRM5 antagonist
O=CC(=Cc1ccccc1)c1ccccc1 | 0 | 4 | -1 | -7 | -1 | 4
CN1/C(=C\C(=O)c2ccco2)C(C)(C)c2ccccc21 | 10 | 37* | 4 | -20 | -14 | 44*
CCCCNC(=S)Nc1ccc(C(F)(F)F)cc1 | 10 | -3 | 0 | -9 | -28 | 34*
COc1ccc(C(=O)NC2=NCCS2)cc1S(=O)(=O)N1CCOCC1 | 0 | -6 | 0 | 5 | -4 | 0
Cn1cnc(S(=O)(=O)Nc2ccc(C(F)(F)F)cc2)c1 | 1 | -11 | -2 | 4 | -4 | 2
CC(C)CC1=NN2C(=N)/C(=C\c3coc4ccccc4c3=O)C(=O)N=C2S1 | 63* | 9 | 158* | -23 | -25 | 48*
CCCC1(c2ccccc2)NC(=O)N(CC(=O)NCc2ccc(OC)cc2)C1=O (stereo not drawn) | 2 | 2 | -4 | 21* | -1 | 2
NC(=O)c1ccccc1N/C=C/C(=O)c1ccc(F)cc1 | 2 | -19 | -7 | 2 | 2 | -5
COc1ccc(C(C(=O)NC2CCCC2)N(C(=O)c2snc(C(N)=O)c2N)c2cccc(O)c2)cc1 (stereo not drawn) | 21 | 8 | 0 | -11 | -13 | 27*
O=C(NCc1ccco1)c1ccccc1-c1ccccc1 | -1 | -2 | -4 | 3 | 9 | -9
NC(=O)c1ccsc1NC(=O)c1cccs1 | 1 | -15 | -1 | 4 | -9 | 6
CCOC(=O)N1CCN(c2ncnc3c2cnn3-c2ccc(OC)cc2)CC1 | 3 | -10 | 5 | 28* | 0 | -9
CCN(CC)CC(=O)Nc1c(C)cc(C(C)(C)C)cc1C | 0 | -7 | -4 | 0 | -7 | -2
O=C(O)C1CCN(C(=O)c2cccc3ccccc23)CC1 | 1 | -26 | 0 | 18* | 5 | -7
CCCOc1ccc(C(=O)NNC(=S)NC(=O)c2ccccc2)cc1 | 136* | 27* | 78* | -24 | -21 | 26
CCN(CC)CCCCCCCCOC(=O)c1cc(OC)c(OC)c(OC)c1 | 7 | 29* | 0 | -19 | -13 | 2
Cc1ccc(-c2ccc(=O)n(CC(=O)NCCN(CC(C)C)CC(C)C)n2)cc1 | 0 | -6 | 4 | -3 | 24* | 13
